Published values collected from several papers.
Each line is one published result; the experiments were not run side by side.
SLC6A2: Sodium-dependent noradrenaline transporter (SLC6A2, Homo sapiens, UniProt P23975)
MC4R: Melanocortin receptor 4 (MC4R, Homo sapiens, UniProt P32245)
FPR1: fMet-Leu-Phe receptor (FPR1, Homo sapiens, UniProt P21462)
DNA dC->dU-editing enzyme APOBEC-3B: DNA dC->dU-editing enzyme APOBEC-3B (Homo sapiens, UniProt Q9UH17)
NQO2: Ribosyldihydronicotinamide dehydrogenase [quinone] (NQO2, Homo sapiens, UniProt P16083)
CYSLTR1: Cysteinyl leukotriene receptor 1 (CYSLTR1, Homo sapiens, UniProt Q9Y271)

Clc1ccc(C(c2ccccc2)c2nnnn2CCCCN2CCN(CC=Cc3ccccc3)CC2)cc1 (stereo not shown)
inhibition (SLC6A2; transporter uptake, inhibitor; HEK293; 1 µM): 50.4%

CCN1CCN(Cc2ccc(NC(=O)c3ccc(C)c(Oc4ccnc5[nH]ccc45)c3)cc2C(F)(F)F)CC1
inhibition (Serine/threonine-protein kinase 10 (STK10, Homo sapiens, UniProt O94804); target engagement in cells, inhibitor, chemoproteomics; Huh-7; 10 µM): -64.9%

Clc1ccc(CC2CCN(CCCCn3nnnc3C(c3ccccc3)c3ccccc3)CC2)cc1Cl
inhibition (SLC6A2; transporter uptake, inhibitor; HEK293; 1 µM): 63.9%

O=C1N=C(N2CCCCN2)S/C1=C\c1ccc(F)cc1O
inhibition (MC4R; ligand displacement, radioligand; 10 µM): < 10%

CCc1cc2c(=O)c(-c3nc4ccccc4n3C)c(C)oc2cc1OC(C)=O
inhibition (FPR1; calcium signal, antagonist; 50 µM): 100%

Nc1ncnc2c1ncn2C1OC(COP(=O)(O)OP(=O)(O)O)C(O)C1O (stereo not shown)
inhibition (DNA dC->dU-editing enzyme APOBEC-3B; enzyme activity, inhibitor, fluorescence; 100 µM): 41.8%

c1ccc(CCC2CCN(CCCn3nnnc3C(c3ccccc3)c3ccccc3)CC2)cc1
inhibition (SLC6A2; transporter uptake, inhibitor; HEK293; 1 µM): 74.4%

COc1ccccc1-c1c(C(F)(F)F)oc2cc(OC(=O)C3CC3)ccc2c1=O
inhibition (FPR1; calcium signal, antagonist; 50 µM): 100%

CNC(=O)c1cc(Oc2ccc(NC(=O)Nc3ccc(Cl)c(C(F)(F)F)c3)cc2)ccn1
inhibition (Serine/threonine-protein kinase Chk2 (CHEK2, Homo sapiens, UniProt O96017, R145W); enzyme activity, inhibitor; 10 µM): 0%

COc1ccccc1-c1c(C(F)(F)F)oc2cc(OC(=O)C(C)C)ccc2c1=O
inhibition (FPR1; calcium signal, antagonist; 50 µM): 100%

Clc1ccc(C(c2ccccc2)c2nnnn2CCCCN2CCC(CCCc3ccccc3)CC2)cc1 (stereo not shown)
inhibition (SLC6A2; transporter uptake, inhibitor; HEK293; 1 µM): 84.1%

Cc1c(COc2c(F)cc(F)cc2F)c2c(n1C)C(=O)C(NCCCN(C)C)=CC2=O
inhibition (NQO2; cell-free assay, inhibitor; 1 µM): 73%

COc1ccccc1-c1c(C)oc2cc(OC(=O)c3ccco3)ccc2c1=O
inhibition (FPR1; calcium signal, antagonist; 50 µM): 100%

O=C(c1ccc(F)cc1)N(Cc1ccccc1)C1CCCCC1
inhibition (CYSLTR1; ligand displacement; 10 µM): -7%

Clc1ccc(C(c2ccc(Cl)cc2)c2nnnn2CCCCN2CCC(c3ccccc3)CC2)cc1
inhibition (SLC6A2; transporter uptake, inhibitor; HEK293; 1 µM): 34%

CC(=O)N[C@H]1CSSC[C@@H](C(=O)N[C@H](Cc2c[nH]c3ccccc23)C(N)=O)NC(=O)[C@H](Cc2ccccc2)NC(=O)[C@H](CCCNC(=N)N)NC1=O
inhibition (MC4R; ligand displacement, radioligand; 10 µM, 40 min): 0%

Clc1ccc(C(c2ccc(Cl)cc2)c2nnnn2CCCCN2CCN(CCCc3ccccc3)CC2)cc1
inhibition (SLC6A2; transporter uptake, inhibitor; HEK293; 1 µM): 21.3%

CC/C(=N\NC(=O)NCc1cccc(O)c1)c1ccc(O)c(C)c1O
inhibition (Fibroblast growth factor receptor 4 (FGFR4, Homo sapiens, UniProt P22455, N535K); enzyme activity, inhibitor; 0.1 µM): 3.1%

Fc1ccc(C(c2ccc(F)cc2)c2nnnn2CCCCN2CCC(Cc3ccc(Cl)c(Cl)c3)CC2)cc1
inhibition (SLC6A2; transporter uptake, inhibitor; HEK293; 1 µM): 75.9%

Cc1c(COc2c(F)cc(F)cc2F)c2c(n1C)C(=O)C=C(NCCCN(C)C)C2=O
inhibition (NQO2; enzyme activity, inhibitor; 1 µM): 98%

Cc1ccc(Nc2nccc(N(C)c3ccc4c(C)n(C)nc4c3)n2)cc1S(N)(=O)=O
inhibition (Serine/threonine-protein kinase Chk2 (CHEK2, Homo sapiens, UniProt O96017, I157T); enzyme activity, inhibitor; 0.3 µM): -1%

O=C(O)C1OC(Oc2cc(O)c3c(=O)cc(-c4ccc(O)cc4)oc3c2)C(O)C(O)C1O (stereo not shown)
inhibition (DNA dC->dU-editing enzyme APOBEC-3B; enzyme activity, inhibitor, fluorescence; 100 µM): 41.2%

COc1ccccc1-c1c(C(F)(F)F)oc2cc(OC(=O)c3ccccc3)ccc2c1=O
inhibition (FPR1; calcium signal, antagonist; 50 µM): 90%

Clc1ccc(C(c2ccccc2)c2nnnn2CCCCN2CCN(CCCc3ccccc3)CC2)cc1 (stereo not shown)
inhibition (SLC6A2; transporter uptake, inhibitor; HEK293; 1 µM): 63.6%

CCCCCCc1cc2c(=O)c(-c3nc4ccccc4n3C)c(C)oc2cc1OC(C)=O
inhibition (FPR1; calcium signal, antagonist; 50 µM): 100%

CC(CCC(=O)NCC(=O)O)C1CCC2C3C(O)CC4CC(O)CCC4(C)C3CC(O)C12C (stereo not shown)
inhibition (DNA dC->dU-editing enzyme APOBEC-3B; enzyme activity, inhibitor, fluorescence; 100 µM): 23.7%

CCOC(=O)Oc1ccc2c(=O)c(-c3ccccc3OC)c(C(F)(F)F)oc2c1
inhibition (FPR1; calcium signal, antagonist; 50 µM): 80%

CCN(Cc1ccccc1C(F)(F)F)C(=O)C1CCN(S(=O)(=O)c2ccc3[nH]ncc3c2)CC1
inhibition (CYSLTR1; ligand displacement, radioligand; 10 µM): 38%
